Assays:
Rattus norvegicus [1] = species: Rattus norvegicus; assay: Tissue (spleen) distribution in Albino male CD rats after 60 minutes expressed as percent of injected dose per gram of organ.; format: ADME, organism-based; details: in vivo, 1 h
Rattus norvegicus [2] = species: Rattus norvegicus; assay: Tissue (testicle) distribution in Albino male CD rats after 30 minutes expressed as percent of injected dose per gram of organ.; format: ADME, organism-based; details: in vivo, 0.5 h
Method in brief: (§1)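 Male albino CD rats (225-250 g) received the 11C-labelled radioligand in saline by tail-vein injection. Three rats per time point were decapitated under light ether anaesthesia at 5, 15, 30, 60 or 90 min. Blood was collected heparinized and plasma separated by centrifugation. The pituitary was dissected from the brain. Lung, liver (three-lobe pieces) and right deltoid muscle were sampled, washed in cold saline, gamma-counted and weighed. Results are %I.D./g.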

Rattus norvegicus [3] = species: Rattus norvegicus; assay: Tissue (testicle) distribution in Albino male CD rats after 60 minutes expressed as percent of injected dose per gram of organ.; format: ADME, organism-based; details: in vivo, 1 h; method in brief: as §1
Rattus norvegicus [4] = species: Rattus norvegicus; assay: Tissue (testicle) distribution in Albino male CD rats after 90 minutes expressed as percent of injected dose per gram of organ.; format: ADME, organism-based; details: in vivo, 1.5 h
Rattus norvegicus [5] = species: Rattus norvegicus; assay: Tissue (kidney) distribution in Albino male CD rats after 30 minutes expressed as percent of injected dose per gram of organ.; format: ADME, organism-based; details: in vivo, 0.5 h
Method in brief: (§2)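 Radioligand given in saline into tail vein of male albino CD rats (225-250 g); 100-200 µCi per animal, 1-2 Ci/µmol at injection depending on radioligand. Three rats per time point were decapitated under light ether anaesthesia. Blood, plasma, brain regions and washed organs were weighed and gamma-counted. Uptake is %I.D./g tissue, mean ± SD.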

Rattus norvegicus [6] = species: Rattus norvegicus; assay: Tissue (kidney) distribution in Albino male CD rats after 5 minutes expressed as percent of injected dose per gram of organ.; format: ADME, organism-based; details: in vivo; method in brief: as §2
Rattus norvegicus [7] = species: Rattus norvegicus; assay: Tissue (liver) distribution in Albino male CD rats after 5 minutes expressed as percent of injected dose per gram of organ.; format: ADME, organism-based; details: in vivo; method in brief: as §1
Rattus norvegicus [8] = species: Rattus norvegicus; assay: Tissue (liver) distribution in Albino male CD rats after 60 minutes expressed as percent of injected dose per gram of organ.; format: ADME, organism-based; details: in vivo, 1 h; method in brief: as §1
[9] = molecular target: Translocator protein (Rattus norvegicus) (UniProt P16257); assay: Tissue (lung) concentration of radioactivity at 30 min post-injection into Albino male CD rats after pretreatment with cold PK 11195.; format: functional
Method in brief: (§3)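 Blocking study in male albino CD rats, five per group. Immediately before the 11C radioligand (in saline, i.v. tail vein), rats received 30 µL tail-vein PK 11195 (5 mg/kg; 1.4-1.6 mg) in DMSO:EtOH 1:1, or vehicle. Rats were decapitated at 30 min. Tissues were dissected, washed, gamma-counted and weighed as in the biodistribution study. Results are %I.D./g.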

Rattus norvegicus [10] = species: Rattus norvegicus; assay: Tissue (lung) distribution in Albino male CD rats after 30 minutes expressed as percent of injected dose per gram of organ.; format: ADME, organism-based; details: in vivo, 0.5 h; method in brief: as §1
[11] = molecular target: Translocator protein (Rattus norvegicus) (UniProt P16257); assay: Tissue (muscle) concentration of radioactivity at 30 min post-injection into Albino male CD rats after pretreatment with cold PK 11195.; format: functional; method in brief: as §3
Rattus norvegicus [12] = species: Rattus norvegicus; assay: Tissue (blood) distribution in Albino male CD rats after 15 minutes expressed as percent of injected dose per gram of organ.; format: ADME, organism-based; details: in vivo, 0.25 h; method in brief: as §2
Rattus norvegicus [13] = species: Rattus norvegicus; assay: Tissue (adrenal gland) distribution in Albino male CD rats after 30 minutes expressed as percent of injected dose per gram of organ.; format: ADME, organism-based; details: in vivo, 0.5 h; method in brief: as §2
Rattus norvegicus [14] = species: Rattus norvegicus; assay: Tissue (adrenal gland) distribution in Albino male CD rats after 5 minutes expressed as percent of injected dose per gram of organ.; format: ADME, organism-based; details: in vivo; method in brief: as §2
Rattus norvegicus [15] = species: Rattus norvegicus; assay: Tissue (spleen) distribution in Albino male CD rats after 30 minutes expressed as percent of injected dose per gram of organ.; format: ADME, organism-based; details: in vivo, 0.5 h; method in brief: as §1
Rattus norvegicus [16] = species: Rattus norvegicus; assay: Tissue (muscle) distribution in Albino male CD rats after 30 minutes expressed as percent of injected dose per gram of organ.; format: ADME, organism-based; details: in vivo, 0.5 h; method in brief: as §1
Rattus norvegicus [17] = species: Rattus norvegicus; assay: Tissue (muscle) distribution in Albino male CD rats after 5 minutes expressed as percent of injected dose per gram of organ.; format: ADME, organism-based; details: in vivo; method in brief: as §1
Rattus norvegicus [18] = species: Rattus norvegicus; assay: Tissue (cortex) distribution in Albino male CD rats after 15 minutes expressed as percent of injected dose per gram of organ.; format: ADME, organism-based; details: in vivo, 0.25 h; method in brief: as §2
Rattus norvegicus [19] = species: Rattus norvegicus; assay: Tissue (cortex) distribution in Albino male CD rats after 90 minutes expressed as percent of injected dose per gram of organ.; format: ADME, organism-based; details: in vivo, 1.5 h; method in brief: as §2
Rattus norvegicus [20] = species: Rattus norvegicus; assay: Tissue (heart) concentration of radioactivity at 30 min post-injection into Albino male CD rats with vehicle.; format: ADME, organism-based; details: in vivo, 0.5 h
Method in brief: (§4)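 Separate groups of five rats received tail-vein PK 11195 (1.4-1.6 mg; 5 mg/kg) in 30 µL DMSO:EtOH 1:1, or vehicle alone, immediately before iv radioligand (90-170 µCi in saline, 0.9-1 Ci/µmol). Rats were decapitated at 30 min and tissues gamma-counted; values are %I.D./g.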

[21] = molecular target: Translocator protein (Rattus norvegicus) (UniProt P16257); assay: Tissue (adrenal gland) concentration of radioactivity at 30 min post-injection into Albino male CD rats after pretreatment with cold PK 11195.; format: functional, tissue-based; method in brief: as §4
Rattus norvegicus [22] = species: Rattus norvegicus; assay: Tissue (muscle) distribution in Albino male CD rats after 60 minutes expressed as percent of injected dose per gram of organ.; format: ADME, organism-based; details: in vivo, 1 h; method in brief: as §1
[23] = molecular target: Translocator protein (Rattus norvegicus) (UniProt P16257); assay: Tissue (pituitary) concentration of radioactivity at 30 min post-injection into Albino male CD rats after pretreatment with cold PK 11195.; format: functional, tissue-based; details: Pituitary gland; method in brief: as §3
Rattus norvegicus [24] = species: Rattus norvegicus; assay: Tissue (pituitary) concentration of radioactivity at 30 min post-injection into Albino male CD rats with vehicle.; format: ADME, organism-based, Pituitary gland; details: in vivo, 0.5 h; method in brief: as §3
Rattus norvegicus [25] = species: Rattus norvegicus; assay: Tissue (pituitary) distribution in Albino male CD rats after 30 minutes expressed as percent of injected dose per gram of organ.; format: ADME, organism-based, Pituitary gland; details: in vivo, 0.5 h; method in brief: as §1
Rattus norvegicus [26] = species: Rattus norvegicus; assay: Tissue (pituitary) distribution in Albino male CD rats after 5 minutes expressed as percent of injected dose per gram of organ.; format: ADME, organism-based, Pituitary gland; details: in vivo; method in brief: as §1
Rattus norvegicus [27] = species: Rattus norvegicus; assay: Tissue (plasma) distribution in Albino male CD rats after 30 minutes expressed as percent of injected dose per gram of organ.; format: ADME, organism-based; details: in vivo, 0.5 h; method in brief: as §1
Rattus norvegicus [28] = species: Rattus norvegicus; assay: Tissue (plasma) distribution in Albino male CD rats after 5 minutes expressed as percent of injected dose per gram of organ.; format: ADME, organism-based; details: in vivo; method in brief: as §1
[29] = molecular target: Translocator protein (Rattus norvegicus) (UniProt P16257); assay: Tissue (spleen) concentration of radioactivity at 30 min post-injection into Albino male CD rats after pretreatment with cold PK 11195.; format: functional, tissue-based; method in brief: as §3
Rattus norvegicus [30] = species: Rattus norvegicus; assay: Tissue (heart) distribution in Albino male CD rats after 30 minutes expressed as percent of injected dose per gram of organ.; format: ADME, organism-based; details: in vivo, 0.5 h; method in brief: as §2
Rattus norvegicus [31] = species: Rattus norvegicus; assay: Tissue (heart) distribution in Albino male CD rats after 60 minutes expressed as percent of injected dose per gram of organ.; format: ADME, organism-based; details: in vivo, 1 h; method in brief: as §2
Rattus norvegicus [32] = species: Rattus norvegicus; assay: Tissue (intestine) distribution in Albino male CD rats after 5 minutes expressed as percent of injected dose per gram of organ.; format: ADME, organism-based; details: in vivo; method in brief: as §2
Rattus norvegicus [33] = species: Rattus norvegicus; assay: Tissue (intestine) distribution in Albino male CD rats after 60 minutes expressed as percent of injected dose per gram of organ.; format: ADME, organism-based; details: in vivo, 1 h; method in brief: as §2
[34] = molecular target: Translocator protein (Rattus norvegicus) (UniProt P16257); assay: Tissue (kidney) concentration of radioactivity at 30 min post-injection into Albino male CD rats after pretreatment with cold PK 11195.; format: functional, tissue-based; method in brief: as §4
Rattus norvegicus [35] = species: Rattus norvegicus; assay: Tissue (blood) distribution in Albino male CD rats after 90 minutes expressed as percent of injected dose per gram of organ.; format: ADME, organism-based; details: in vivo, 1.5 h; method in brief: as §2
Rattus norvegicus [36] = species: Rattus norvegicus; assay: Tissue (cerebellum) distribution in Albino male CD rats after 5 minutes expressed as percent of injected dose per gram of organ.; format: ADME, organism-based; details: in vivo; method in brief: as §2
[37] = molecular target: Translocator protein (Rattus norvegicus) (UniProt P16257); assay: Tissue (liver) concentration of radioactivity at 30 min post-injection into Albino male CD rats after pretreatment with cold PK 11195.; format: functional, tissue-based; method in brief: as §4
Rattus norvegicus [38] = species: Rattus norvegicus; assay: Tissue (lung) distribution in Albino male CD rats after 15 minutes expressed as percent of injected dose per gram of organ.; format: ADME, organism-based; details: in vivo, 0.25 h; method in brief: as §1
Rattus norvegicus [39] = species: Rattus norvegicus; assay: Tissue (intestine) distribution in Albino male CD rats after 15 minutes expressed as percent of injected dose per gram of organ.; format: ADME, organism-based; details: in vivo, 0.25 h; method in brief: as §2

Chain of Translocator protein (Rattus norvegicus) (P16257 whole entry, looked up): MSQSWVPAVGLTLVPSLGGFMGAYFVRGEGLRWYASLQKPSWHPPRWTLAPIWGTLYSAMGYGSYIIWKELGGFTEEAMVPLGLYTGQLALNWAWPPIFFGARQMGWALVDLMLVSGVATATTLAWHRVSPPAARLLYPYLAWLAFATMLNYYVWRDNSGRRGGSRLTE

I.D./g (Rattus norvegicus [1]): 0.65% | I.D./g (Rattus norvegicus [2]): 0.09% | I.D./g (Rattus norvegicus [3]): 0.09% | I.D./g (Rattus norvegicus [4]): 0.08% | I.D./g (Rattus norvegicus [5]): 0.55% | I.D./g (Rattus norvegicus [6]): 0.41% | I.D./g (Rattus norvegicus [7]): 0.41% | I.D./g (Rattus norvegicus [8]): 0.45% | I.D./g [9]: < 0.12% | I.D./g (Rattus norvegicus [10]): 2.09% | I.D./g [11]: < 0.03% | I.D./g (Rattus norvegicus [12]): 0.14% | I.D./g (Rattus norvegicus [13]): 2.78% | I.D./g (Rattus norvegicus [14]): 1.12% | I.D./g (Rattus norvegicus [15]): 0.77% | I.D./g (Rattus norvegicus [16]): 0.1% | I.D./g (Rattus norvegicus [17]): 0.06% | I.D./g (Rattus norvegicus [18]): 0.11% | I.D./g (Rattus norvegicus [19]): 0.06% | I.D./g (Rattus norvegicus [20]): 0.35% | I.D./g [21]: < 0.78% | I.D./g (Rattus norvegicus [22]): 0.07% | I.D./g [23]: > 0.06% | I.D./g (Rattus norvegicus [24]): 0.09% | I.D./g (Rattus norvegicus [25]): 0.12% | I.D./g (Rattus norvegicus [26]): 0.16% | I.D./g (Rattus norvegicus [27]): 0.06% | I.D./g (Rattus norvegicus [28]): 0.11% | I.D./g [29]: < 0.09% | I.D./g (Rattus norvegicus [30]): 0.73% | I.D./g (Rattus norvegicus [31]): 0.6% | I.D./g (Rattus norvegicus [32]): 0.18% | I.D./g (Rattus norvegicus [33]): 0.25% | I.D./g [34]: 0.12% | I.D./g (Rattus norvegicus [35]): 0.05% | I.D./g (Rattus norvegicus [36]): 0.1% | I.D./g [37]: < 0.45% | I.D./g (Rattus norvegicus [38]): 2.25% | I.D./g (Rattus norvegicus [39]): 0.37%
Structure (SMILES): CCC(C)N(C)C(=O)c1nc2ccccc2c(-c2ccccc2F)c1C (centres undefined)
